Source: PubChem BioAssay
Compounds with a hit are over-represented: about 0.63% of the library has one in this group of screens.
STK33 inh: inhibitors of purified STK33 kinase, primary screen, biochemical, ADP-Glo luminescence, homogeneous, cell-free; Serine/threonine-protein kinase 33 (Homo sapiens), Q9BYT3; MBP phosphorylation; inhibition, % at 10 µM; 320,000 tested, 0.073% active; AID 2661, 2010;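 active = inhibition at or above 25%, using the most active replicate where run in duplicate; inactive = inhibition below 25%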
Pemphigus Ab inh: inhibitors of pemphigus antibody binding to DSG3, primary screen, biochemical, bead-based, flow cytometry, scFv-GFP | Desmoglein-3 (Homo sapiens), P32926 | DSG3-coupled beads, scFv-anti-DSG3-GFP binding; active compounds read low | binding (percent of control), % at 10 µM | 310,000 tested, 0.48% active | AID 588358, 2011;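 active = binding more than 3 SD below its plate's average and above zero; inconclusive = below that plate limit but binding exactly zero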;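 note: hits lower antibody fragment binding to DSG3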
MT1-MMP act inh: blockers of MT1-MMP proenzyme processing, primary screen, HT1080 RFP-PRO-GFP cells, GFP/RFP fluorescence. 360,000 tested, 0.061% active. GFP/RFP ratio change, % at 20 µM. GFP/RFP ratio fluorescence, overnight; percent of plate control window, DMSO zero. Matrix metalloproteinase-14 (Homo sapiens), P50281;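 active = GFP/RFP ratio change of at least 30% with cell ATP level not reduced by more than half and red fluorescence within 50% of control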
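Material – HT1080 RFP-PRO-GFP cells · Control set – DMSO wells and RFP-L50D-GFP cells · Incubation – overnight cell settling, then overnight compound exposure, 37 °C, 5% CO2 · Compound dosing – single-point 20 µM compound, 1% DMSO · Read-out – GFP/RFP fluorescence ratio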
GSK3A inh: blockers of GSK3A enzyme activity – biochemical, luminescence, cell-free homogeneous, HTS, primary screen. Glycogen synthase kinase-3 alpha (Homo sapiens), P49840. GSK-3 alpha kinase, ADP-Glo luminescence, 60 min. inhibition, % at 10 µM. 320,000 tested, 0.1% active. AID 2650, 2010;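 active = more than half of replicates show inhibition above 20%; inconclusive = some but at most half of replicates above 20% inhibition; inactive = no replicate shows inhibition above 20%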;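 note: GST-tagged GSK-3 alpha with peptide substrate and 25 µM ATP; 0% = DMSO neutral wells and 100% = GW8510 positive control wells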
GSK3B inh: human GSK3beta kinase inhibitors, primary screen, biochemical, cell-free homogeneous, HTS. Glycogen synthase kinase-3 beta (Homo sapiens), P49841. GST-GSK3beta kinase, ADP-Glo luminescence, 60 min; active compounds read low. activity score (negative = inhibition), % at 10 µM. 300,000 tested, 0.038% active. AID 2097, 2009;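 active = more than half of replicate wells score below -50%, meaning over 50% inhibition versus plate controls; inconclusive = some replicates but at most half score below -50%; inactive = no replicate scores below -50%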;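 note: 0% = median DMSO wells and -100% = median GW8510 positive control wells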
Target sequence (P49841 whole entry, looked up): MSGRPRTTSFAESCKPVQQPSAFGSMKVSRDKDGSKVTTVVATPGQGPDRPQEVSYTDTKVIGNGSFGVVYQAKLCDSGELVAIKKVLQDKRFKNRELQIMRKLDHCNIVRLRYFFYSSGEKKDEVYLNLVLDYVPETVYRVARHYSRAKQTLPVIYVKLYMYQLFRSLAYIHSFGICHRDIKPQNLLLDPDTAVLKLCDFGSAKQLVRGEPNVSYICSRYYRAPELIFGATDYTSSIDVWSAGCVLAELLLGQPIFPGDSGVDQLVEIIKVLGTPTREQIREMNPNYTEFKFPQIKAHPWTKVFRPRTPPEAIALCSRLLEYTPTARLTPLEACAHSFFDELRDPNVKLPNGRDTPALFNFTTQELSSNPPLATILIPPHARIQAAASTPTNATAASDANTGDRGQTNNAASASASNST
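Assay system: GST-tagged human GSK3beta kinase, cell-free; Input: 1.6 ng GSK3beta; Medium: Tris/MgCl2 kinase buffer; Timing: 60 min enzyme reaction, room temperature; Signal: ADP-Glo luminescence quantifying ADP generated by kinase; Evaluation: score relative to plate controls; Benchmarks: DMSO neutral wells and GW8510 at 20 µM as positive.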
MT1-MMP conf: MT1-MMP activation inhibitors, hit retest, confirmation, single concentration, fluorescence, HT1080 RFP-PRO-GFP cells; inhibition, % at 20 µM; 200 tested, 10% active; AID 652235, 2013; GFP and RFP fluorescence ratio, overnight; shares compounds with MT1-MMP act inh;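 active = inhibition of at least 50% in the primary cell screen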
Numbers without * were called inactive.

For CCOC(=O)C1=C(C)Nc2ncnn2C1c1ccccc1F (stereo unspecified) the results were STK33 inh -2, Pemphigus Ab inh 106, MT1-MMP act inh 6, GSK3A inh 3 and GSK3B inh 0.
Screening COc1ccc2sc(/C=C/c3ccccc3O)[n+](C)c2c1 returned MT1-MMP act inh 34* and MT1-MMP conf 8.
For CN(c1ncnc(N)c1[N+](=O)[O-])C1CCCCC1 the results were STK33 inh 3, Pemphigus Ab inh 122, MT1-MMP act inh -17, GSK3A inh 22 and GSK3B inh -33.
`CN1C(=O)/C(=C2/C=Cc3ccccc3N2CCCS(=O)(=O)O)SC1=S` gave STK33 inh 0, Pemphigus Ab inh 97, MT1-MMP act inh 42*, GSK3A inh 7, GSK3B inh -4 and MT1-MMP conf 39.
For CCCCCCCCC(c1nc2ccccc2[nH]1)N1CCN=C1c1cc2ccccc2[nH]1 (stereo unspecified) the results were MT1-MMP act inh -4.
Cc1ccc(S(=O)(=O)N2CCN(CC(=O)Nc3ccc([N+](=O)[O-])cc3)CC2)cc1C was read as STK33 inh -1, Pemphigus Ab inh 87, MT1-MMP act inh -1, GSK3A inh -2 and GSK3B inh 8.
Screening ClCC1NCC(c2ccccc2Cl)c2c1[nH]c1ccccc21 (stereo unspecified) returned STK33 inh -1, Pemphigus Ab inh 148, MT1-MMP act inh 37*, GSK3A inh 0, GSK3B inh 0 and MT1-MMP conf 2.
Screening CCCN1C(=O)/C(=C2/C=Cc3ccccc3N2CC)SC1=S returned STK33 inh -1, Pemphigus Ab inh 99, MT1-MMP act inh 45*, GSK3A inh 1, GSK3B inh -3 and MT1-MMP conf 44.
CCOc1ccc(N2CC(=O)SC2=S)cc1 was read as STK33 inh -1, Pemphigus Ab inh 103, MT1-MMP act inh 37*, GSK3A inh -4, GSK3B inh 0 and MT1-MMP conf 2.
Screening O=C(Nc1ccc2c(c1)OCCO2)C(c1ccncc1)n1c(=O)c(-c2cc3ccccc3[nH]2)nc2ccccc21 (stereo unspecified) returned MT1-MMP act inh -6.
Screening N#Cc1c2n(c3c(=O)[nH]cnc13)CCCC2 returned STK33 inh 2, MT1-MMP act inh 5, GSK3A inh 20 and GSK3B inh 1.
Screening Cc1cc2ccccc2n1CCNC(=O)C1CC1 returned STK33 inh -1, Pemphigus Ab inh 97, MT1-MMP act inh 32*, GSK3A inh -1, GSK3B inh -1 and MT1-MMP conf 2.
Screening CCOC(=O)c1ccccc1N1C(=O)CSC1=S returned STK33 inh 0, Pemphigus Ab inh 102, MT1-MMP act inh 30*, GSK3A inh 1, GSK3B inh 2 and MT1-MMP conf 4.
`Cc1ccc(/C=N/NC(=O)c2nnn(-c3nonc3N)c2-c2cccs2)cc1` gave STK33 inh 0, Pemphigus Ab inh 99, MT1-MMP act inh -8, GSK3A inh 39 and GSK3B inh 2.
Screening CC1(C)CC(Cc2ccc(C(F)(F)F)cn2)N(C(=O)OC(C)(C)C)C1 (stereo unspecified) returned MT1-MMP act inh 2.
`O=C(O)c1cccc(N2C(=O)CSC2=S)c1` gave STK33 inh -1, Pemphigus Ab inh 92, MT1-MMP act inh 36*, GSK3A inh -3, GSK3B inh -1 and MT1-MMP conf 8.
`Oc1ccc(N=Nc2cccc(C(F)(F)F)c2)cc1C=Nc1ccc(N2CCOCC2)cc1` gave STK33 inh 1, Pemphigus Ab inh 92, MT1-MMP act inh 45*, GSK3A inh -3, GSK3B inh 1 and MT1-MMP conf 14.
`O=C(NCc1ccccc1)c1ncn(Cc2ccccc2)c1C(=O)NCc1ccccc1` gave STK33 inh 0, Pemphigus Ab inh 107, MT1-MMP act inh 3 and GSK3A inh -4.
Screening COc1ccc(/C=C2\SC(=Nc3ccccc3OC)NC2=O)cc1 returned STK33 inh 3, Pemphigus Ab inh 123, MT1-MMP act inh -10, GSK3A inh 0 and GSK3B inh -1.
COc1ccc(-c2nc(N)ncc2-c2ccccc2)c(O)c1 was read as STK33 inh 4, Pemphigus Ab inh 93, MT1-MMP act inh -1, GSK3A inh 3 and GSK3B inh 4.
Screening CC(C)(C)N1C(=O)c2ccccc2NC(=O)C1C(=O)NCCOc1ccccc1 (stereo unspecified) returned MT1-MMP act inh -2.
`CCOC(=O)c1c2c3c(c(Cl)ccc3[nH]c1=O)C(=O)c1ccccc1-2` gave MT1-MMP act inh 44*, GSK3B inh 0 and MT1-MMP conf 22.
Screening CCCN1/C(=C2/SC(=S)N(CC)C2=O)C=Cc2ccccc21 returned STK33 inh -1, Pemphigus Ab inh 98, MT1-MMP act inh 40*, GSK3A inh 1, GSK3B inh 1 and MT1-MMP conf 35.
Screening CC[n+]1c(/C=C/Nc2ccccc2)sc2ccccc21 returned STK33 inh 1, Pemphigus Ab inh 190, MT1-MMP act inh 38*, GSK3A inh 1, GSK3B inh 0 and MT1-MMP conf 41.
`CCOc1ccc(N(CC(=O)NCCSCc2ccco2)S(=O)(=O)c2ccc(F)cc2)cc1` gave STK33 inh -2, Pemphigus Ab inh 98, MT1-MMP act inh -1, GSK3A inh 0 and GSK3B inh 6.
For COc1cccc(C2=Nc3cccc4cccc(c34)N2)c1 the results were STK33 inh 2, Pemphigus Ab inh 98, MT1-MMP act inh 37*, GSK3A inh -1, GSK3B inh -9 and MT1-MMP conf 7.
For CN(CCCS(=O)(=O)[O-])c1ccc(/C=C/c2ccc3ccccc3[n+]2C)cc1 the results were STK33 inh 3, Pemphigus Ab inh 94, MT1-MMP act inh 40*, GSK3A inh 2, GSK3B inh 3 and MT1-MMP conf 17.
Screening Cc1cc(C)n(-c2nc3ccccc3nc2N2CCN(S(=O)(=O)c3ccc(F)c(C)c3)CC2)n1 returned STK33 inh 0, Pemphigus Ab inh 111, MT1-MMP act inh 1, GSK3A inh -1 and GSK3B inh 0.
